# Laboratory results taken from the RNAGym collection of RNA variant scans (doi:10.1038/nmeth.2970).
# B1: GFP aptamer (parent)
# chain: GCUUCUGGACUGCGAUGGGAGCACGAAACGUCGUGGCGCAAUUGGGUGGGGAAAGUCCUUAAAAGAGGGCCACCACAGAAGC
# Variants of: B1
# Assay: HiTS-RAP
# Conditions: with EGFP
# In short: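 Aptamer DNA templates carrying a T7 promoter and ter site were sequenced on an Illumina GAIIx flowcell, then transcribed in situ by T7 RNA polymerase and halted by GST-Tus (30 minutes, 37°C). Clusters were imaged after 30-minute room-temperature equilibration with EGFP-mOrange at 0.04 nM to 625 nM in fivefold steps. Intensities were decay-corrected, normalised to sequencing intensity and averaged per sequence. Kd came from weighted Hill fits per lane, geometrically averaged over three lanes, with non-rising sequences set to 125 nM.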
row,Variant,Kd
1,GCUUCUGGACUGCGAUGGGAGCACGAAACGUCGUGGCGCAAUUGGGUGGGGAAAGUCCUUAAAAGAGGUCCACCACAGAAGC [G69U],3.44 nM
2,GCUUCUGGACUGCGAUGGGAGCACGAAACGUCGUGGCGCAAUUGGGUGGGGAAAGUCCUUAAAAGAGGGACACCACAGAAGC [C70A],79.2 nM
3,GCUUCUGGACUGCGAUGGGAGCACGAAACGUCGUGGCGCAAUUGGGUGGGGAAAGUCCUUAAAAGAGGGGCACCACAGAAGC [C70G],43.1 nM
4,GCUUCUGGACUGCGAUGGGAGCACGAAACGUCGUGGCGCAAUUGGGUGGGGAAAGUCCUUAAAAGAGGGUCACCACAGAAGC [C70U],7.23 nM
5,GCUUCUGGACUGCGAUGGGAGCACGAAACGUCGUGGCGCAAUUGGGUGGGGAAAGUCCUUAAAAGAGGGCAACCACAGAAGC [C71A],≥ 125 nM
6,GCUUCUGGACUGCGAUGGGAGCACGAAACGUCGUGGCGCAAUUGGGUGGGGAAAGUCCUUAAAAGAGGGCGACCACAGAAGC [C71G],37.3 nM
7,GCUUCUGGACUGCGAUGGGAGCACGAAACGUCGUGGCGCAAUUGGGUGGGGAAAGUCCUUAAAAGAGGGCUACCACAGAAGC [C71U],14.5 nM
8,GCUUCUGGACUGCGAUGGGAGCACGAAACGUCGUGGCGCAAUUGGGUGGGGAAAGUCCUUAAAAGAGGGCCCCCACAGAAGC [A72C],≥ 125 nM
9,GCUUCUGGACUGCGAUGGGAGCACGAAACGUCGUGGCGCAAUUGGGUGGGGAAAGUCCUUAAAAGAGGGCCGCCACAGAAGC [A72G],3.33 nM
10,GCUUCUGGACUGCGAUGGGAGCACGAAACGUCGUGGCGCAAUUGGGUGGGGAAAGUCCUUAAAAGAGGGCCGUCACAGAAGC [A72G C73U],8.64 nM
11,GCUUCUGGACUGCGAUGGGAGCACGAAACGUCGUGGCGCAAUUGGGUGGGGAAAGUCCUUAAAAGAGGGCCGCUACAGAAGC [A72G C74U],7.35 nM
12,GCUUCUGGACUGCGAUGGGAGCACGAAACGUCGUGGCGCAAUUGGGUGGGGAAAGUCCUUAAAAGAGGGCCUCCACAGAAGC [A72U],17.7 nM
13,GCUUCUGGACUGCGAUGGGAGCACGAAACGUCGUGGCGCAAUUGGGUGGGGAAAGUCCUUAAAAGAGGGCCAACACAGAAGC [C73A],8.52 nM
14,GCUUCUGGACUGCGAUGGGAGCACGAAACGUCGUGGCGCAAUUGGGUGGGGAAAGUCCUUAAAAGAGGGCCAGCACAGAAGC [C73G],7.26 nM
15,GCUUCUGGACUGCGAUGGGAGCACGAAACGUCGUGGCGCAAUUGGGUGGGGAAAGUCCUUAAAAGAGGGCCAUCACAGAAGC [C73U],6.59 nM
16,GCUUCUGGACUGCGAUGGGAGCACGAAACGUCGUGGCGCAAUUGGGUGGGGAAAGUCCUUAAAAGAGGGCCAUUACAGAAGC [C73U C74U],7.64 nM
17,GCUUCUGGACUGCGAUGGGAGCACGAAACGUCGUGGCGCAAUUGGGUGGGGAAAGUCCUUAAAAGAGGGCCACAACAGAAGC [C74A],28.9 nM
18,GCUUCUGGACUGCGAUGGGAGCACGAAACGUCGUGGCGCAAUUGGGUGGGGAAAGUCCUUAAAAGAGGGCCACGACAGAAGC [C74G],14.5 nM
19,GCUUCUGGACUGCGAUGGGAGCACGAAACGUCGUGGCGCAAUUGGGUGGGGAAAGUCCUUAAAAGAGGGCCACUACAGAAGC [C74U],6.27 nM
20,GCUUCUGGACUGCGAUGGGAGCACGAAACGUCGUGGCGCAAUUGGGUGGGGAAAGUCCUUAAAAGAGGGCCACCCCAGAAGC [A75C],26.6 nM
21,GCUUCUGGACUGCGAUGGGAGCACGAAACGUCGUGGCGCAAUUGGGUGGGGAAAGUCCUUAAAAGAGGGCCACCGCAGAAGC [A75G],9.8 nM
22,GCUUCUGGACUGCGAUGGGAGCACGAAACGUCGUGGCGCAAUUGGGUGGGGAAAGUCCUUAAAAGAGGGCCACCGCGGAAGC [A75G A77G],6.48 nM
23,GCUUCUGGACUGCGAUGGGAGCACGAAACGUCGUGGCGCAAUUGGGUGGGGAAAGUCCUUAAAAGAGGGCCACCGCAGGAGC [A75G A79G],6.58 nM

row,Variant,Kd
1,GCUUCUGGACUGCGAUGGGAGCACGAAACGUCGUGGCGCAAUUGGGUGGGGAAAGUCCUUAAAAGAGGGCCACCUCAGAAGC [A75U],26.3 nM
2,GCUUCUGGACUGCGAUGGGAGCACGAAACGUCGUGGCGCAAUUGGGUGGGGAAAGUCCUUAAAAGAGGGCCACCAAAGAAGC [C76A],13.6 nM
3,GCUUCUGGACUGCGAUGGGAGCACGAAACGUCGUGGCGCAAUUGGGUGGGGAAAGUCCUUAAAAGAGGGCCACCAGAGAAGC [C76G],28.8 nM
4,GCUUCUGGACUGCGAUGGGAGCACGAAACGUCGUGGCGCAAUUGGGUGGGGAAAGUCCUUAAAAGAGGGCCACCAUAGAAGC [C76U],37.1 nM
5,GCUUCUGGACUGCGAUGGGAGCACGAAACGUCGUGGCGCAAUUGGGUGGGGAAAGUCCUUAAAAGAGGGCCACCACCGAAGC [A77C],15.3 nM
6,GCUUCUGGACUGCGAUGGGAGCACGAAACGUCGUGGCGCAAUUGGGUGGGGAAAGUCCUUAAAAGAGGGCCACCACGGAAGC [A77G],4.77 nM
7,GCUUCUGGACUGCGAUGGGAGCACGAAACGUCGUGGCGCAAUUGGGUGGGGAAAGUCCUUAAAAGAGGGCCACCACUGAAGC [A77U],10.8 nM
8,GCUUCUGGACUGCGAUGGGAGCACGAAACGUCGUGGCGCAAUUGGGUGGGGAAAGUCCUUAAAAGAGGGCCACCACAAAAGC [G78A],13.2 nM
9,GCUUCUGGACUGCGAUGGGAGCACGAAACGUCGUGGCGCAAUUGGGUGGGGAAAGUCCUUAAAAGAGGGCCACCACACAAGC [G78C],43.8 nM
10,GCUUCUGGACUGCGAUGGGAGCACGAAACGUCGUGGCGCAAUUGGGUGGGGAAAGUCCUUAAAAGAGGGCCACCACAUAAGC [G78U],6.2 nM
11,GCUUCUGGACUGCGAUGGGAGCACGAAACGUCGUGGCGCAAUUGGGUGGGGAAAGUCCUUAAAAGAGGGCCACCACAGCAGC [A79C],18.6 nM
12,GCUUCUGGACUGCGAUGGGAGCACGAAACGUCGUGGCGCAAUUGGGUGGGGAAAGUCCUUAAAAGAGGGCCACCACAGGAGC [A79G],4.31 nM
13,GCUUCUGGACUGCGAUGGGAGCACGAAACGUCGUGGCGCAAUUGGGUGGGGAAAGUCCUUAAAAGAGGGCCACCACAGUAGC [A79U],7.52 nM
14,GCUUCUGGACUGCGAUGGGAGCACGAAACGUCGUGGCGCAAUUGGGUGGGGAAAGUCCUUAAAAGAGGGCCACCACAGACGC [A80C],12.1 nM
15,GCUUCUGGACUGCGAUGGGAGCACGAAACGUCGUGGCGCAAUUGGGUGGGGAAAGUCCUUAAAAGAGGGCCACCACAGAGGC [A80G],3.57 nM
16,GCUUCUGGACUGCGAUGGGAGCACGAAACGUCGUGGCGCAAUUGGGUGGGGAAAGUCCUUAAAAGAGGGCCACCACAGAUGC [A80U],6.99 nM
17,GCUUCUGGACUGCGAUGGGAGCACGAAACGUCGUGGCGCAAUUGGGUGGGGAAAGUCCUUAAAAGAGGGCCACCACAGAAAC [G81A],5.44 nM
18,GCUUCUGGACUGCGAUGGGAGCACGAAACGUCGUGGCGCAAUUGGGUGGGGAAAGUCCUUAAAAGAGGGCCACCACAGAACC [G81C],14.1 nM
19,GCUUCUGGACUGCGAUGGGAGCACGAAACGUCGUGGCGCAAUUGGGUGGGGAAAGUCCUUAAAAGAGGGCCACCACAGAAUC [G81U],4.53 nM
20,GCUUCUGGACUGCGAUGGGAGCACGAAACGUCGUGGCGCAAUUGGGUGGGGAAAGUCCUUAAAAGAGGGCCACCACAGAAGA [C82A],3.36 nM
21,GCUUCUGGACUGCGAUGGGAGCACGAAACGUCGUGGCGCAAUUGGGUGGGGAAAGUCCUUAAAAGAGGGCCACCACAGAAGG [C82G],10.1 nM
22,GCUUCUGGACUGCGAUGGGAGCACGAAACGUCGUGGCGCAAUUGGGUGGGGAAAGUCCUUAAAAGAGGGCCACCACAGAAGU [C82U],4.16 nM
